# Results pooled from the literature.
# PIK3CA: Phosphatidylinositol 4,5-bisphosphate 3-kinase catalytic subunit alpha isoform (PIK3CA, Homo sapiens, UniProt P42336)
# PIK3CA H1047L: Phosphatidylinositol 4,5-bisphosphate 3-kinase catalytic subunit alpha isoform (PIK3CA, Homo sapiens, UniProt P42336, H1047L)
# PIK3CA H1047Y: Phosphatidylinositol 4,5-bisphosphate 3-kinase catalytic subunit alpha isoform (PIK3CA, Homo sapiens, UniProt P42336, H1047Y)
# PIK3CA C420R: Phosphatidylinositol 4,5-bisphosphate 3-kinase catalytic subunit alpha isoform (PIK3CA, Homo sapiens, UniProt P42336, C420R)
# PIK3CA I800L: Phosphatidylinositol 4,5-bisphosphate 3-kinase catalytic subunit alpha isoform (PIK3CA, Homo sapiens, UniProt P42336, I800L)
SMILES,target,assay,setting,remaining binding [%]
N[C@@H]1CCN(c2nccc(-c3cnn4ncccc34)n2)C1,PIK3CA,binding,1 µM,100
Cc1cnc(Nc2ccc(C(=O)N3CCC(N4CCCC4)CC3)cc2)nc1-c1cc2ccccc2s1,PIK3CA H1047L,"binding, competition with immobilised ligand",1 µM,97
F[C@@H]1CCN(c2nccc(-c3cnn4ncccc34)n2)C1,PIK3CA H1047Y,binding,1 µM,81
C[C@@H](c1ccc(-n2cnc3c(N)ncnc32)cc1)N1CCc2nn(C)c(Cc3ccccc3)c2C1=O,"Phosphatidylinositol 4,5-bisphosphate 3-kinase catalytic subunit alpha isoform (PIK3CA, Homo sapiens, UniProt P42336, E545A)","binding, competition with immobilised ligand",0.1 µM,100
C[C@@H]1CCN(c2nccc(-c3cnn4ncccc34)n2)C1,PIK3CA,binding,1 µM,100
O=C(Nc1cccnn1)N1CC(C/C=C/c2cncc(Oc3ccc(C(F)(F)F)cn3)n2)C1,PIK3CA C420R,"cell-free assay, competition with immobilised ligand",1 µM,66
C=CC(=O)N1CCC(C(=O)NCC(=O)N2CCN(c3nc(-c4cnc(N)nc4C(F)F)nc(N4CCOCC4)n3)CC2)CC1,PIK3CA C420R,"binding, competition with immobilised ligand",1 µM,0.6
O=C(c1ccc(Nc2ncc(Cl)c(-c3ccc(Cl)s3)n2)cc1)N1CCC(N2CCCC2)CC1,PIK3CA C420R,"binding, competition with immobilised ligand",1 µM,100
COc1cnc(Nc2cccc(S(N)(=O)=O)c2)nc1N1CCN(c2ccccc2)C(=O)C1,PIK3CA H1047L,"binding, competition with immobilised ligand",1 µM,90
COc1cccc(CNC(=O)c2nc3scc(COCc4ccc(C(=O)O)cc4)c3c(=O)[nH]2)c1,PIK3CA I800L,"cell-free assay, competition with immobilised ligand",1 µM,77.2
Nc1ncc2c(n1)-c1c([nH]c3ccc(C#CC4CC4)cc13)CCCC2,"Phosphatidylinositol 4,5-bisphosphate 3-kinase catalytic subunit alpha isoform (PIK3CA, Homo sapiens, UniProt P42336, M1043I)","binding, competition with immobilised ligand",1 µM,62
Nc1cnc(N2CCc3cc(S(=O)(=O)Nc4c(F)cc(Cl)cc4F)cc(N4CCCC4=O)c32)nc1,PIK3CA H1047Y,"cell-free assay, competition with immobilised ligand",1 µM,100
COc1ncc2cc3ccccc3nc2c1C#N,PIK3CA C420R,"cell-free assay, competition with immobilised ligand",5 µM,78
O=C(NCC1CCOCC1)c1n[nH]cc1NC(=O)c1c(F)cccc1F,PIK3CA H1047Y,"binding, competition with immobilised ligand",1 µM,100
CN(C(=O)c1ccccc1)c1cc(N(C)c2ccc3c(c2)CCc2ccc(C(=O)NCCN4CCOCC4)cc2C3=O)ccc1F,PIK3CA I800L,"cell-free assay, competition with immobilised ligand",1 µM,62
CN(CCCC(F)(F)F)c1nccc(-c2cnn3ncccc23)n1,PIK3CA C420R,binding,1 µM,100
CCC(=O)N[C@H]1CC[C@@H](C(=O)N(C)c2ccc(-c3nc4ccccc4o3)cc2)C1,"Phosphatidylinositol 4,5-bisphosphate 3-kinase catalytic subunit alpha isoform (PIK3CA, Homo sapiens, UniProt P42336, E545K)","cell-free assay, competition with immobilised ligand",1 µM,74
Cc1cnn2ncc(-c3ccnc(N(C)C)n3)c2c1,PIK3CA I800L,binding,1 µM,100
O=C(NCCCN1CCOCC1)c1ccc(Nc2nccc(-c3cc4ccccc4s3)n2)cc1,PIK3CA I800L,"binding, competition with immobilised ligand",1 µM,13
COc1cc(-c2cn(C3CCc4ccccc4N(CC(F)(F)F)C3=O)nn2)ccc1-n1ccc(C)n1 (stereo not drawn),"Phosphatidylinositol 4,5-bisphosphate 3-kinase catalytic subunit alpha isoform (PIK3CA, Homo sapiens, UniProt P42336, E542K)","cell-free assay, competition with immobilised ligand",1 µM,82
CC1CCCN1c1nccc(-c2cnn3ncccc23)n1 (stereo not drawn),PIK3CA I800L,binding,1 µM,88
